{"source": "ChEMBL document CHEMBL4825702", "about": "“5-Aminonaphthalene derivatives as selective nonnucleoside nuclear receptor binding SET domain-protein 2 (NSD2) inhibitors for the treatment of multiple myeloma” (Eur J Med Chem, 2021)", "key": {"[1]": {"test": "MRT in CD-1 mouse at 2 mg/kg, ip measured up to 24 hrs by LC-MS/MS", "assay_type": "ADME, organism-based", "settings": "in vivo", "procedure,_shortened": "(§1)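 CD-1 mice dosed at 2 mg/kg i.p. or i.v., n = 3 per group. Blood sampled at 0, 0.083, 0.25, 0.5, 1, 2, 4, 6, 8 and 24 h and spun for plasma. Internal standard added, deproteinized with methanol/acetonitrile (1:1), supernatant diluted and analysed by LC/MS/MS.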"}, "[2]": {"target": "Histone-lysine N-methyltransferase SETD2 (Homo sapiens, UniProt Q9BYW2)", "sequence (Q9BYW2 whole entry)": "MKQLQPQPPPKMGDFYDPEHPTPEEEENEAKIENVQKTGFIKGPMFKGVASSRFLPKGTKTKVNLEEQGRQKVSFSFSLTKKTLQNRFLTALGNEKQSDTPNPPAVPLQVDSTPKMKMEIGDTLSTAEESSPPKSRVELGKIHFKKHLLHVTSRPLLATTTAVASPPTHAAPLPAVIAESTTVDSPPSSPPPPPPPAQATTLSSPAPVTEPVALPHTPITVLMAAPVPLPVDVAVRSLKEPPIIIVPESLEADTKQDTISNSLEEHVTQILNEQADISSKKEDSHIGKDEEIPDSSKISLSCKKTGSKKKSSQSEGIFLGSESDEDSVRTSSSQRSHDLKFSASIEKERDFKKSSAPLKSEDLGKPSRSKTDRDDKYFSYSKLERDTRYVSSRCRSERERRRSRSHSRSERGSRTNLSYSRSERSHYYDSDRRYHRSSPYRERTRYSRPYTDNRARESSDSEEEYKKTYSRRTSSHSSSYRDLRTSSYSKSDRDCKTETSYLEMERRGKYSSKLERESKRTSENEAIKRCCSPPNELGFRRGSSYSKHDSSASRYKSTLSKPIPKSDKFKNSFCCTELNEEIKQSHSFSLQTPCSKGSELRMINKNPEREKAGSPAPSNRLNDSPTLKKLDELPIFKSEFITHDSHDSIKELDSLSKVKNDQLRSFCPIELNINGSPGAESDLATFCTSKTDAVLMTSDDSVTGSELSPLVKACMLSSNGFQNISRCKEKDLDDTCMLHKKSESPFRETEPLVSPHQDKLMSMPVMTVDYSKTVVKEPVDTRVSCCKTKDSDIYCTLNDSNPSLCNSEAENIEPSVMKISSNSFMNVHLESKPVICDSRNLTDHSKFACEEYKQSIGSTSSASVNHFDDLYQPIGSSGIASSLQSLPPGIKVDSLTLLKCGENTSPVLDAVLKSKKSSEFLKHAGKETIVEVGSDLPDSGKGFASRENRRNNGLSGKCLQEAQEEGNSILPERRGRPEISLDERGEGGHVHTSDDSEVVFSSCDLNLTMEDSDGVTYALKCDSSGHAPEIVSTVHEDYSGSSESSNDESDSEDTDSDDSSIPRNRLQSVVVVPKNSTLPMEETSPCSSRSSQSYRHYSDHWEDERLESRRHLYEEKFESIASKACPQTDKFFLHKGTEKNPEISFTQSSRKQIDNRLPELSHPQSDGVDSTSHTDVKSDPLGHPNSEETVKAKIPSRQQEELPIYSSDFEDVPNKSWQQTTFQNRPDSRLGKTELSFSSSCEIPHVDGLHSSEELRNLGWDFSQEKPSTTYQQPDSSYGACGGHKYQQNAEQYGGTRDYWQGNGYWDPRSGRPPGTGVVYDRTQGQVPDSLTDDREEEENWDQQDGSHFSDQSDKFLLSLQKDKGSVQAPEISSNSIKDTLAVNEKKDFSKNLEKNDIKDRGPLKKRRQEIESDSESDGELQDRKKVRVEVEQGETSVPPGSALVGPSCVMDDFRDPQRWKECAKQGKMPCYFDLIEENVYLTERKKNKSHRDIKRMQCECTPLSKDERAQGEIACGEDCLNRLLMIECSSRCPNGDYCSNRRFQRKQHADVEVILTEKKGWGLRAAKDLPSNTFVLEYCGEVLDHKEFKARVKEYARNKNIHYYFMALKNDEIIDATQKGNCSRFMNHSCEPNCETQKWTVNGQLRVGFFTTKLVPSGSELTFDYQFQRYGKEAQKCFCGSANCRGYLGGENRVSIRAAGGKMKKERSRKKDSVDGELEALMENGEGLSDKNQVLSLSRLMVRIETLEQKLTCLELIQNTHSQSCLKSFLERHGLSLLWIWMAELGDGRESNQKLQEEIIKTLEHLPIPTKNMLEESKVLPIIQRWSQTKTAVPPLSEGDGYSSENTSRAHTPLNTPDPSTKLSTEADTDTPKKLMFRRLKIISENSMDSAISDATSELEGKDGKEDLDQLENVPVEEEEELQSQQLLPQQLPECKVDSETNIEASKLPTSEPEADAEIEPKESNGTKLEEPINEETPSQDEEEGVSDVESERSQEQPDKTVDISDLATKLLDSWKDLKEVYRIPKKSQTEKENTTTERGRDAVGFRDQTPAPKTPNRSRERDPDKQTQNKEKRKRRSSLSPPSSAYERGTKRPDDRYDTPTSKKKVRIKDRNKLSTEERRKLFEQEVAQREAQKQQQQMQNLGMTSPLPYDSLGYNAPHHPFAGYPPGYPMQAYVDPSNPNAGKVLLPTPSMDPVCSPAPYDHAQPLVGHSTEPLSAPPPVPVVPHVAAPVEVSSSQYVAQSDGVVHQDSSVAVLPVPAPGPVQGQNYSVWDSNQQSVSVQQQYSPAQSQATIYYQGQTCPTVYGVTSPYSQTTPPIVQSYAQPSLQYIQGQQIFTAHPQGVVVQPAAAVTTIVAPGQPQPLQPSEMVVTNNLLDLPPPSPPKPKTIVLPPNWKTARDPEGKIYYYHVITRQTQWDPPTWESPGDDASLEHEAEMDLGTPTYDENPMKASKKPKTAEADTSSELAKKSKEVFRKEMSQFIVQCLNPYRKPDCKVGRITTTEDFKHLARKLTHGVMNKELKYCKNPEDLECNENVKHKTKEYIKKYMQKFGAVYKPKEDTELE", "test": "Inhibition of SETD2 (unknown origin) using SAM as substrate preincubated for 10 mins followed by substrate addition measured after 4 hrs by AlphaLISA method"}, "[3]": {"test": "Volume of distribution in CD-1 mouse at 2 mg/kg, iv measured up to 24 hrs by LC-MS/MS", "assay_type": "ADME, organism-based", "settings": "in vivo", "procedure,_shortened": "as §1"}, "[4]": {"test_system": "HL-60", "test": "Antiproliferative activity against human HL-60 cells assessed as reduction in cell viability incubated for 6 days by CCK8 assay"}, "[5]": {"target": "Protein arginine N-methyltransferase 5 (Homo sapiens, UniProt O14744)", "sequence (O14744 whole entry)": "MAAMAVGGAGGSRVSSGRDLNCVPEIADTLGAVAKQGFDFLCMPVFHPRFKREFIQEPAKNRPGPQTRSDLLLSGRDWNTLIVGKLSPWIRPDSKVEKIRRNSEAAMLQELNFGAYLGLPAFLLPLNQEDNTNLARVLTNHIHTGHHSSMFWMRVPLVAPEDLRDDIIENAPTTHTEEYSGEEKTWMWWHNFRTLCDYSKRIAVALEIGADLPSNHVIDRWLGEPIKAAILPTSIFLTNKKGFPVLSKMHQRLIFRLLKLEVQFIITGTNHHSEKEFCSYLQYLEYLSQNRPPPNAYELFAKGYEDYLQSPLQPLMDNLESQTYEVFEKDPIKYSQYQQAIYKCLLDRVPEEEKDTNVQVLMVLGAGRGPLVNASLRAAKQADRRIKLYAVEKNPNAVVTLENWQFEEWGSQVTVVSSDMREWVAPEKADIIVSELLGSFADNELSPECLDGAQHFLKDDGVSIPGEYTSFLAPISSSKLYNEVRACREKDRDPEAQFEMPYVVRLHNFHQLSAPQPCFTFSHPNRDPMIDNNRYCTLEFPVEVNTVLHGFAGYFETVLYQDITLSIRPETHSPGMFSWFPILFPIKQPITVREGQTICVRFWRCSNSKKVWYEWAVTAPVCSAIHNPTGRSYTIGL", "test": "Inhibition of PRMT5 (unknown origin) using SAM as substrate preincubated for 10 mins followed by substrate addition measured after 4 hrs by AlphaLISA method"}, "[6]": {"test_system": "RS4-11", "test": "Antitumor activity against human RS4-11 cells xenografted in SCID mouse assessed as tumor growth inhibition at 25 mg/kg, ip qd administered consecutively for 21 days relative to control", "settings": "RS4-11, ip, 504 h, read-out: TGI"}, "[7]": {"test": "Half life in CD-1 mouse at 2 mg/kg, ip measured up to 24 hrs by LC-MS/MS", "assay_type": "ADME, organism-based", "settings": "in vivo", "procedure,_shortened": "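CD-1 mice given a single 2 mg/kg dose i.p. or i.v. (n = 3 per group). Blood sampled at 0, 0.083, 0.25, 0.5, 1, 2, 4, 6, 8 and 24 h and centrifuged for plasma, with internal standard added. Plasma deproteinized with methanol/acetonitrile (1:1), supernatant diluted with acetonitrile/water, and compound measured by LC/MS/MS.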"}, "[8]": {"test_system": "RS4-11", "test": "Antiproliferative activity against human RS4-11 cells assessed as reduction in cell viability incubated for 6 days by CCK8 assay", "assay_type": "functional, cell-based", "settings": "dose 1-100 µM, time 6.0 day", "procedure,_shortened": "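Cells seeded in triplicate at 6000–20000 per well and left 24 h, then exposed to increasing concentrations for a further 6 days. Viability read with CCK-8 and growth IC50 derived from the dose–response.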"}, "[9]": {"test_system": "RS4-11", "test": "Induction of apoptosis in human RS4-11 cells incubated for 72 hrs by annexin-V/FITC and propidium iodide staining based flow cytometry analysis", "assay_type": "functional, cell-based", "settings": "dose 5-10 µM"}, "[10]": {"target": "Histone-lysine N-methyltransferase, H3 lysine-79 specific (Homo sapiens, UniProt Q8TEK3)", "sequence (Q8TEK3 whole entry)": "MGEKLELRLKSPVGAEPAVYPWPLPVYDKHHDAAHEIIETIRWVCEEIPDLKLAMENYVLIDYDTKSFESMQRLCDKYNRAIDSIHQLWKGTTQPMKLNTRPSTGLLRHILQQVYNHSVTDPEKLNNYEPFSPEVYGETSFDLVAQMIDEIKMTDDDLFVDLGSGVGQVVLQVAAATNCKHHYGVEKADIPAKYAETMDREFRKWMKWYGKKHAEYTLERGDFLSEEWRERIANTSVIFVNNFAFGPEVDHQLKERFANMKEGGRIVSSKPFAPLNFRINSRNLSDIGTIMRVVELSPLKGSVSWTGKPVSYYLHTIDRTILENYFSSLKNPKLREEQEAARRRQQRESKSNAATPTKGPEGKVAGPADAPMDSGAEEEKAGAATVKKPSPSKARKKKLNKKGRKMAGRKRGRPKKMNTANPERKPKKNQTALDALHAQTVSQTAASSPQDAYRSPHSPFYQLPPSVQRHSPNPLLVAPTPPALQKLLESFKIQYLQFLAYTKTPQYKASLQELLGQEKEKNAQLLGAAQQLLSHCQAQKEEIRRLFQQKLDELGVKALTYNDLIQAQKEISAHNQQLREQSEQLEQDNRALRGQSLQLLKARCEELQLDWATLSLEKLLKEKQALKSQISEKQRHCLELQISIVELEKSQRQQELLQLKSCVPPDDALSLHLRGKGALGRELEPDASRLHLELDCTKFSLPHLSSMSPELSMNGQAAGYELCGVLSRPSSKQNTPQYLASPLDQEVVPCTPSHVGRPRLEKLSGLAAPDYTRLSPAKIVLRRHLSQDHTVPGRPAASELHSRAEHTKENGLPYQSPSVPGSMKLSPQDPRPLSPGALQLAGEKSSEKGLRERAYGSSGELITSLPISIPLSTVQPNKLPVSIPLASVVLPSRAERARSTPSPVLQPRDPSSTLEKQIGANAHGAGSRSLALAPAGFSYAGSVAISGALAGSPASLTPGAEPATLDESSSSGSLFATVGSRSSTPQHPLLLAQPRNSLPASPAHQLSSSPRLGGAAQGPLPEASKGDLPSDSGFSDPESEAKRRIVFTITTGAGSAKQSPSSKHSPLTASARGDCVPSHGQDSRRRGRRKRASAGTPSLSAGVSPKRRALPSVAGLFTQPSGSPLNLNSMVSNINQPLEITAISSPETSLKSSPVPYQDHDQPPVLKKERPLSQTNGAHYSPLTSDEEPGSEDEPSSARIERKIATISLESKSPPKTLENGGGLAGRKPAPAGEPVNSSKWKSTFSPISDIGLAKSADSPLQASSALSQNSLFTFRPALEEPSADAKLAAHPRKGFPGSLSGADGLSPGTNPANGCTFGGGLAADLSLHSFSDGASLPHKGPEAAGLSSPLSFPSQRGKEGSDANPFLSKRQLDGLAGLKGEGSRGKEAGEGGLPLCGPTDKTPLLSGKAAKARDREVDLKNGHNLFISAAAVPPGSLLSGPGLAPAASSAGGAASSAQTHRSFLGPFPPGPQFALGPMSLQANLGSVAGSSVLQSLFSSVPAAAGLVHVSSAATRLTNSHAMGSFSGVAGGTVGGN", "test": "Inhibition of DOT1L (unknown origin) using SAM as substrate preincubated for 10 mins followed by substrate addition measured after 4 hrs by AlphaLISA method"}, "[11]": {"test_system": "KMS-11", "test": "Antiproliferative activity against human KMS-11 cells assessed as reduction in cell viability at 1 to 100 uM by CCK8 assay", "assay_type": "functional, cell-based", "settings": "dose 1-100 µM, time 6.0 day, TDE = time-dependent effect"}, "[12]": {"test_system": "U2932", "test": "Antiproliferative activity against human U2932 cells assessed as reduction in cell viability incubated for 6 days by CCK8 assay"}, "[13]": {"test_system": "RPMI-8226", "test": "Antiproliferative activity against human RPMI-8226 cells assessed as reduction in cell viability incubated for 6 days by CCK8 assay"}}, "note": "pIC50: −log10 of the molar value. Activity calls are given as the source filed them. The calls are words filed in the database; no cut-off is given here."}
{"smiles": "Cl.Nc1cccc2c(S(=O)(=O)NCc3ccccc3)cccc12", "values": [{"measurement": "MRT", "setting": "[1]", "value": 31.9, "unit": "min"}, {"measurement": "pIC50", "setting": "[2]", "value": "< 4.70"}, {"measurement": "Vd", "setting": "[3]", "value": 3.85, "unit": "L/kg"}, {"measurement": "Activity", "setting": "[4]", "value": "Active"}, {"measurement": "pIC50", "setting": "[5]", "value": "< 4.70"}, {"measurement": "inhibition in vivo at 25 mg/kg", "setting": "[6]", "value": 43.6, "unit": "%"}, {"measurement": "half-life", "setting": "[7]", "value": 33.6, "unit": "min"}, {"measurement": "Activity", "setting": "[8]", "value": "Dose-Dependent Effect"}, {"measurement": "Activity", "setting": "[9]", "value": "Dose-Dependent Effect"}, {"measurement": "pIC50", "setting": "[10]", "value": "< 4.70"}, {"measurement": "Activity", "setting": "[11]", "value": "Tde"}, {"measurement": "Activity", "setting": "[12]", "value": "Active"}, {"measurement": "Activity", "setting": "[13]", "value": "Active"}]}
